The values that follow come from article PMC5884419 (European journal of pharmaceutical sciences : official …, 2018).

Where two headings read alike, the source gives them in different places. Marks after values point to notes of the source that are not given here.

For data set [1] the following is noted: rat plasma; ref Liu et al., 2014; cited from earlier work.
A short description of data set [2]: plasma concentration after i.v. administration. The data set is classed as in vivo, mice. Particulars: mouse, iv, 10 mg/kg.
The test system of data set [3] is human ABCB1. Particulars: ref Weidner et al., 2015; cited from earlier work.
The conditions of data set [4]: mice, 1 h after i.v. 10 mg/kg; ref Zhang et al., 2011; cited from earlier work.
Data set [5] in a line: tolerability of co-injected pharmacologic dose of unlabeled Ko143. The data set is classed as in vivo. Particulars: wild-type mice, 10 mg/kg i.v. co-injected with radiotracer.
The target of data set [6] is T1, Abcb1a/b (Mus musculus, UniProt P21447). Particulars: Abcb1a/b^(-/-) and Abcb1a/b^(-/-)Abcg2^(-/-) mice; ref Liu et al., 2012; cited from earlier work.
The target of data set [7] is T2, Abcg2 (Mus musculus, UniProt Q7TMS5).
T2 sequence (Q7TMS5 1-657): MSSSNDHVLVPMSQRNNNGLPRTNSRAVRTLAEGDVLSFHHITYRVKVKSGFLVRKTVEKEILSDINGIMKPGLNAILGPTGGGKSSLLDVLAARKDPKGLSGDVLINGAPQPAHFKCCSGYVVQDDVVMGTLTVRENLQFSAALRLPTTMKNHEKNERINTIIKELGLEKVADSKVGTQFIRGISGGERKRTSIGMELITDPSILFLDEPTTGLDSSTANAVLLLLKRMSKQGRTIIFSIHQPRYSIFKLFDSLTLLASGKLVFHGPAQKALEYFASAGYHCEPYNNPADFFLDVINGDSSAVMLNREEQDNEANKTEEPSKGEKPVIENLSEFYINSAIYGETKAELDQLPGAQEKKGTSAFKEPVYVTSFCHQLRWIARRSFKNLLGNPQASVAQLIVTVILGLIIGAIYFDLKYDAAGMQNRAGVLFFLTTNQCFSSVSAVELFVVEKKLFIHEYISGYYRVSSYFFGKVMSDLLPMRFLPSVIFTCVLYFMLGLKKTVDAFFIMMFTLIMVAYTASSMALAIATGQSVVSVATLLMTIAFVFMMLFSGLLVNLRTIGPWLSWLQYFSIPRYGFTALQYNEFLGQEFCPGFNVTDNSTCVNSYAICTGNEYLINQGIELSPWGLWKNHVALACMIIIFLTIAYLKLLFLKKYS
The data set is classed as in vivo. Particulars: Abcg2^(-/-) and Abcb1a/b^(-/-)Abcg2^(-/-) mice, microdose. The gist of the method:
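Female FVB Abcg2(-/-), Abcb1a/b(-/-)Abcg2(-/-) and wild-type mice, 7–8 weeks old, under isoflurane, had 60-min dynamic PET started with a tail-vein i.v. microdose of radiotracer (26.6 ± 10.5 MBq, 0.1 mL). The kidney-to-urine rate constant kurine was derived from 4.5–45 min data, given as mean ± S.D. Knockouts were compared with wild-type by one-way ANOVA with Tukey's test.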

Data set [8] deals with T1, Abcb1a/b. The data set is classed as in vivo. Particulars: wild-type and Abcg2^(-/-) mice, microdose.
Data set [9] can be described thus: radio-TLC analysis of radiolabeled metabolites in tissues and fluids. The data set is classed as in vivo, mice. Particulars: 20 min after i.v. injection. The gist of the method: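 Female FVB wild-type and Abcb1a/b(-/-)Abcg2(-/-) mice, 7–8 weeks old, under isoflurane, given radiotracer i.v. (28.4 ± 4.1 MBq, 0.1 mL). At 20 min, blood was drawn from the retro-orbital sinus and the animals were killed. Plasma, liver, kidneys, brain, bile and urine were collected. Tissues were homogenised, proteins precipitated with acetonitrile, then spun at 12,000 g, 5 min, 4°C. Percent unchanged radiotracer was determined by radio-TLC.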

Data set [10] is classed as in vivo, mice. The gist of the method: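 Female FVB wild-type mice under isoflurane had 60-min dynamic PET after tail-vein injection of radiotracer mixed with test compound (10 mg/kg) or its vehicle (4 mL/kg), versus radiotracer alone. Liver and kidney kuptake came from an integration plot over 0.3–3.5 min. kurine and kbile came from 4.5–45 min data, with biliary activity taken as gallbladder + duodenum + intestine. Extraction ratio = kuptake divided by assumed blood flow (liver 1.0, kidney 4.1 mL/min/g).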

The test system of data set [11] is ABCB1. Particulars: ref Hugger et al., 2002, cited from earlier work.
Where [12] appears, read: wild-type mice, microdose i.v., integration plot 0.3-3.5 min.

T1 sequence (P21447 whole entry): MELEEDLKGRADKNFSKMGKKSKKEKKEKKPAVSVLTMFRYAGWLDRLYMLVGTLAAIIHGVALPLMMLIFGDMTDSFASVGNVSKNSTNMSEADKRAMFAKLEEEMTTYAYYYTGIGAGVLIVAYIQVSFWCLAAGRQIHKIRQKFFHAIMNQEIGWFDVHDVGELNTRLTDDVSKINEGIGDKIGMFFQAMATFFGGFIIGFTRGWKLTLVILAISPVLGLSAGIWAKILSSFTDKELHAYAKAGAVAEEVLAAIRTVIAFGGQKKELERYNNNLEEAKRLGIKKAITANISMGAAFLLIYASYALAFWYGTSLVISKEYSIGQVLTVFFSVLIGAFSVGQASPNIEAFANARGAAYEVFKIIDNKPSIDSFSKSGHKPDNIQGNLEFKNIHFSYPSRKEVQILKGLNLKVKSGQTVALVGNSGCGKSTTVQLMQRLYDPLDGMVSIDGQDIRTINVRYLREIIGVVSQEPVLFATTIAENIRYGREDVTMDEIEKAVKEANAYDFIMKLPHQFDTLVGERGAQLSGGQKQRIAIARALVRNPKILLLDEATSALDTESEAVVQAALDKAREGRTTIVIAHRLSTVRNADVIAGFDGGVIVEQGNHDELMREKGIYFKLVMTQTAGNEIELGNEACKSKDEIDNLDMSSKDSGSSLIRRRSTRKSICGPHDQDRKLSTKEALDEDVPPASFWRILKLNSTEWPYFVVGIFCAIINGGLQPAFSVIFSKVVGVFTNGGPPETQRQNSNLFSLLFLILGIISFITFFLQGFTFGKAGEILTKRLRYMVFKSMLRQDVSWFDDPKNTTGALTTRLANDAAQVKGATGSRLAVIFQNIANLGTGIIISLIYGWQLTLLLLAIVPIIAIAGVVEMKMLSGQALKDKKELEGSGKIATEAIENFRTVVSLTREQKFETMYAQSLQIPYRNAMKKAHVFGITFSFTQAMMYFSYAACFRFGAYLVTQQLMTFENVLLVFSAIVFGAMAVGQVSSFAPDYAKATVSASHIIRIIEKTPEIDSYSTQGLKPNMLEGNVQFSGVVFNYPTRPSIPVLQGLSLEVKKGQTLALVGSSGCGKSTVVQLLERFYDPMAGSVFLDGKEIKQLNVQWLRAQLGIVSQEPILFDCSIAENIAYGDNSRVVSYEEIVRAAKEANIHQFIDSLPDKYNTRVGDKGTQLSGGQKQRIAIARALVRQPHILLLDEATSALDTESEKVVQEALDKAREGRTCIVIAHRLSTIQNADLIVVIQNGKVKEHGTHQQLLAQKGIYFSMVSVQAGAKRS

Consider `COc1ccc2c3c([nH]c2c1)[C@H](CC(C)C)N1C(=O)[C@H](CCC(=O)OC(C)(C)C)NC(=O)[C@@H]1C3` [Ko143, (3S,6S,12aS)-1,2,3,4,6,7,12,12a-octahydro-9-methoxy-6-(2-methylpropyl)-1,4-dioxopyrazino[1’,2’:1,6]pyrido[3,4-b]indole-3-propanoic acid 1,1-dimethylethyl ester], for which, in data set [1], the “unbound fraction in plasma” value was 0.0293. For the same compound, the concentration at 1 h in data set [2] turned out to be 12 nM. For the same compound, in data set [3], the “effect on human ABCB1 ATPase activity” value is on record as “stimulated”. For the same compound, in data set [4], the plasma concentration was 420 nM. Also, the tolerability result in [5] is “well tolerated”. Besides, the “brain concentrations, fold higher than in Abcg2^(-/-) mice” value in data set [6] is on record as “about 3 fold”.

Regarding `CC(C)C[C@H]1c2[nH]c3cc(O[11CH3])ccc3c2C[C@H]2C(=O)N[C@@H](CCC(=O)OC(C)(C)C)C(=O)N21` [[^11C]Ko143], the “kurine compared with wild-type mice” value in data set [7] is “significantly lower”. Also, the “brain concentration-time curves, fold lower than in Abcb1a/b^(-/-) and Abcb1a/b^(-/-)Abcg2^(-/-) mice” value in data set [8] was “approximately 2 fold”. In addition, in data set [9] (Abcb1a/b^(-/-)Abcg2^(-/-) mice), the “Percentage of unchanged radiotracer, Bile” value was 1.5 ± 1.0%; the “Percentage of unchanged radiotracer, Brain” value was 73.2 ± 2.4 ^a %; the “Percentage of unchanged radiotracer, Kidney” value is 21.6 ± 2.0%; the “Percentage of unchanged radiotracer, Liver” value came out at 16.0 ± 1.8%. Besides, the “Percentage of unchanged radiotracer, Plasma” value in [9] (Abcb1a/b^(-/-)Abcg2^(-/-) mice) amounted to 34.7 ± 0.4%. In [9] (wild-type mice), the “Percentage of unchanged radiotracer, Bile” value is given as 15.2 ± 21.0%; the “Percentage of unchanged radiotracer, Brain” value turned out to be 51.5 ± 13.9%; the “Percentage of unchanged radiotracer, Kidney” value is 35.6 ± 9.6%; the “Percentage of unchanged radiotracer, Liver” value is recorded as 17.4 ± 2.7%. In [9] (wild-type mice), the “Percentage of unchanged radiotracer, Plasma” value was found to be 36.0 ± 1.5%. In addition, the “kbile, fold lower than with [^11C]Ko143 alone” value in data set [10] (wild-type mice co-injected with Ko143 vehicle) is recorded as 2.4 fold. In addition, in data set [10] (wild-type mice co-injected with unlabeled Ko143 (10 mg/kg)), the “kbile, fold lower than with [^11C]Ko143 alone” value is on record as 1.9 fold. In data set [10] (wild-type mice co-injected with unlabeled Ko143 (10 mg/kg) or Ko143 vehicle), the kurine entry was “almost decreased to zero”. In [10] (setting [12]), the “mean kuptake, kidney” value came to 0.262 mL/min/g tissue and the “mean kuptake, liver” value stood at 0.689 mL/min/g tissue.

On to polyethylene glycol 300 [PEG300], for which the “inhibition of ABCB1 activity” value in data set [11] (20% v/v, Caco-2 and MDR1-MDCK cell monolayers) is “almost complete in vitro inhibition”.

Take polysorbate 80: in data set [11] (0.05% w/v, Caco-2 cells), the “inhibition of ABCB1 activity” value is “only partially inhibited”.
